Active and inactive are the calls of the source. No cut-off for these calls is given here.
Tests used:
Assay type in all cases: functional, cell-based
[1] = system: NIH3T3; test: Induction of apoptosis in mouse NIH3T3 cells assessed as accumulation at subG1 phase at 0.5 ug/ml after 24 hrs by flow cytometry
[2] = system: PC-3M; test: Induction of apoptosis in human PC3M cells assessed as accumulation at subG1 phase at 0.5 ug/ml after 24 hrs by flow cytometry
How it was run: (§1)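 PC-3M cells at about 75% confluency were seeded at 2.5 × 10^5 cells/well and left to reattach overnight at 37 °C in 5% CO2. They were then treated for 24 h in RPMI 1640 with 10% FBS, penicillin 100 IU/mL, streptomycin 50 µg/mL and Glutamax 2 mM. Controls were 0.1% DMSO (negative) and 0.5 µg/mL nocodazole (positive). Floating and adherent cells were pooled, PBS-washed, stained for DNA content with Guava cell cycle reagent, and scored as % sub-G1 by flow cytometry.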

[3] = system: NCI-H460; test: Antiproliferative activity against human NCI-H460 cells by MTT assay
How it was run: (§2)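 Cells were exposed to serial dilutions of DMSO-dissolved samples for 72 h in RPMI 1640 with 10% fetal bovine serum and glutamax. Viability was read by the tetrazolium (MTT) colorimetric assay as inhibition of proliferation.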

[4] = Antiproliferative activity against human PC3M cells by MTT assay; conditions: PC-3M; how it was run: as §2
[5] = system: PC-3M; test: Induction of apoptosis in human PC3M cells assessed as accumulation at subG1 phase at 2.5 to 10 uM after 24 hrs by flow cytometry; how it was run: as §1
[6] = system: SF-268; test: Antiproliferative activity against human SF268 cells by MTT assay; how it was run: as §2
[7] = system: MCF7; test: Antiproliferative activity against human MCF7 cells by MTT assay; how it was run: as §2
[8] = system: NIH3T3; test: Induction of apoptosis in mouse NIH3T3 cells assessed as accumulation at subG1 phase at 2.5 to 10 uM after 24 hrs by flow cytometry
[9] = system: MIA PaCa-2; test: Antiproliferative activity against human MIAPaCa2 cells by MTT assay; how it was run: as §2

SMILES | Activity [1] | Activity [2] | IC50 [3] [nM] | IC50 [4] [nM] | Activity [5] | IC50 [6] [nM] | IC50 [7] [nM] | Activity [8] | IC50 [9] [nM]
COC(=O)Nc1nc2cc(C(=O)c3cccs3)ccc2[nH]1 | Active | Active | – | – | – | – | – | – | –
COc1cccc2c1C(=O)c1c(O)c3c(c(O)c1C2=O)C[C@@](O)(C(=O)CO)C[C@@H]3O[C@H]1C[C@H](N)[C@H](O)[C@H](C)O1 [DOXORUBICIN] | – | – | 10 | 1110 | – | – | – | – | –
C=C1CC[C@H]2C(C)(C)CCC[C@]2(C)[C@H]1CC1=C(O)C(=O)C(CO)=CC1=O [TAURANIN] | – | – | 4300 | 3500 | Active | 1800 | 1500 | Active | 2800

Source: ChEMBL document CHEMBL1144804, “Sesquiterpene quinones and related metabolites from Phyllosticta spinarum, a fungal strain endophytic in Platycladus orientalis of the Sonoran Desert” (J Nat Prod, 2008)
